Measured values pooled from the literature.
Each line is one published result; the experiments were not run side by side.
ABCG2: Broad substrate specificity ATP-binding cassette transporter ABCG2 (ABCG2, Homo sapiens, UniProt Q9UNQ0)

| Compound | tested on | assay | test system | conditions | quantity | value |
| --- | --- | --- | --- | --- | --- | --- |
| CCc1cc(-c2noc(-c3cc(OC)nc(C4CCCC4)c3)n2)cc(C)c1OC[C@@H](O)CO |  |  | Wistar rat, plasma | oral, 1 mg/kg, 6 h, single dose | concentration | 41.1 ng/mL |
| Cc1cc2cc(O)cc(O)c2c(=O)o1 | K562 | cell growth or viability |  |  | IC50 | 19 µM |
| CCc1cc(C(=O)NC)c2nccc(N3CCc4c(cc(Cn5ccnc5)cc4-c4cn(C)nc4C(F)(F)F)C3=O)c2c1 |  |  | male Sprague-Dawley rat, plasma | intravenous, 3 mg/kg | half-life | 48 min |
| O=C(O)CSc1nnc(Br)n1-c1ccc(C2CC2)c2ccccc12 | ABCG2 | transporter uptake, inhibitor | Caco-2 | 100 µM, 2 h | inhibition | 38% |
| C=CC1(C)CC(OC(=O)CSc2nc3ccccc3s2)C2(C)C(C)CCC3(CCC(=O)C32)C(C)C1O (stereo not shown) | K562 | cell growth or viability |  |  | IC50 | 38.2 µM |
| C[C@H](C(=O)N1Cc2c(-c3ccc(C(=O)N4CCCc5ccccc54)cc3)cnn2C[C@@H]1C)c1ccccc1 | ABCG2 |  | dog, MDCK-MDR1 |  | Papp B→A | 13.4 ×10⁻⁶ cm/s |
| COC(=O)/C(C#N)=C1\Nc2ccccc2O1 | K562 | cell growth or viability |  |  | IC50 | 20.7 µM |
| Cc1noc(C)c1Cn1cc(N2C(=O)CN(Cc3cccc(O)c3)C2=O)cn1 |  |  | male Sprague-Dawley rat, plasma | oral, 100 mg/kg, 15 min | concentration | 26.7 ng/mL |
| O=C(N/N=C/c1ccc2ccccc2c1)c1ccc(O)c(O)c1 | K562 | cell growth or viability |  |  | IC50 | 28.9 µM |
| CO[C@H](C(=O)N1Cc2c(-c3ccc(C(=O)N4CCCc5ccccc54)cc3)cnn2C[C@H]1C(C)C)c1ccccc1 (single isomer, unassigned) | ABCG2 |  | dog, MDCK-MDR1 |  | Papp B→A | 8.4 ×10⁻⁶ cm/s |
| C/C(O)=C(\C#N)C(=O)Nc1ccc(C(F)(F)F)cc1 | ABCG2 |  | Caco-2 | 1 µM, 2 h, pH 7.4 | efflux ratio | 6.06 |
| COc1ccc2c(=O)n(C)c(-c3ccccc3)nc2c1 |  |  | male Sprague-Dawley rat, spleen | oral, 30 mg/kg, 15 min | concentration | 7.53 ng/mL |
| CCOC(=O)[C@@]12C[C@@H]1[C@@H](n1ccc3c(NC)nc(C#Cc4ccc(Cl)s4)nc31)[C@H](O)[C@@H]2O |  |  | male Sprague-Dawley rat, plasma | oral, 3 mg/kg, 8 h | concentration | 3.68 ng/mL |
| CC(C)[C@@H]1Cn2ncc(-c3ccc(C(=O)N4CCCc5ccccc54)cc3)c2CN1C(=O)Cc1ccccc1 | ABCG2 |  | dog, MDCK-MDR1 |  | Papp B→A | 5.2 ×10⁻⁶ cm/s |
| COc1cccc(-c2n[nH]c(SCc3ccccn3)n2)c1OC |  |  | female Sprague-Dawley rat, plasma | intravenous, 1 mg/kg, 8 h, single dose | concentration | 24.7 ng/mL |
| O=C(O)c1cc(Br)c(O)c(Br)c1 | K562 | cell growth or viability |  |  | IC50 | > 432 µM |
| CO[C@H](C(=O)N1Cc2c(-c3ccc(C(=O)N4CCCc5ccccc54)cc3)cnn2C[C@H]1C(C)C)c1cnn(C)c1 (single isomer, unassigned) | ABCG2 |  | dog, MDCK-MDR1 |  | Papp B→A | 26.1 ×10⁻⁶ cm/s |
| COc1ccc2c(c1)CCc1c(C(=O)NCCc3nc4cc(C)ccc4[nH]3)n[nH]c1-2 | K562 | cell growth or viability |  |  | IC50 | < 1.32 µM |
| Cc1n[nH]c(CC(=O)N2Cc3c(-c4ccc(C(=O)N5CCCc6ccccc65)cc4)cnn3C[C@H]2C)n1 | ABCG2 |  | dog, MDCK-MDR1 |  | Papp B→A | 14.1 ×10⁻⁶ cm/s |
